Calls of active or inactive are those of the source. The calls are words filed in the database; no cut-off is given here.
Tests used:
[1] = Effect on fatty acid composition in human myotubes assessed as change in intracellular SFA level at 30 uM after 96 hrs relative to DMSO control; assay type: functional
Summary of the method: (§1)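 Differentiated human myotubes (7 days) treated 96 h with 10 or 30 μM compound or DMSO 0.1% (two controls). Cells washed, harvested, lipids extracted and methylated (methanol, sulfuric acid, 90 °C, 1 h); FA methyl esters quantified by GC with C21:0 internal standard, peaks confirmed by standards and GC/MS; values as mol % of intracellular fatty acids.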

[2] = organism: Homo sapiens; experiment: Induction of fatty acid oxidation in human myotubes using [14C]oleic acid as substrate preincubated for 96 hrs followed by substrate addition incubated for 4 hrs by liquid scintillation analysis; assay type: functional
Summary of the method: (§2)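 Myotubes differentiated 7 days were pretreated 96 h with 10 or 30 μM compound, 10 nM GW501516 or DMSO 0.1%, then given [1-14C]oleic acid (0.5 μCi/mL, 100 μM) in DPBS with HEPES 10 mM and L-carnitine 1 mM, 4 h at 37 °C. Trapped CO2 and cell-associated label counted by scintillation; uptake = CO2 + CA; Bradford protein; % of DMSO basal; n = 8–15.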

[3] = Effect on fatty acid composition in human myotubes assessed as intracellular tTTA level at 10 uM after 96 hrs; assay type: functional; summary of the method: as §1
[4] = Effect on fatty acid composition in human myotubes assessed as intracellular PUFA n-9 level at 30 uM after 96 hrs (Rvb= 1.89%); assay type: functional; summary of the method: as §1
[5] = Effect on fatty acid composition in human myotubes assessed as intracellular SFA level at 10 uM after 96 hrs (Rvb= 31.41%); assay type: functional; summary of the method: as §1
[6] = Effect on total fatty acid level in human myotubes assessed as per mg of protein at 10 to 30 uM; assay type: ADME
[7] = Effect on fatty acid composition in human myotubes assessed as intracellular PUFA n-6 level at 30 uM after 96 hrs (Rvb= 11.46%); assay type: functional; summary of the method: as §1
[8] = Effect on fatty acid composition in human myotubes assessed as intracellular PUFA n-9 level at 10 uM after 96 hrs (Rvb= 1.89%); assay type: functional; summary of the method: as §1
[9] = Effect on fatty acid composition in human myotubes assessed as intracellular MUFA level at 30 uM after 96 hrs (Rvb= 49.95%); assay type: functional; summary of the method: as §1
[10] = Effect on fatty acid composition in human myotubes assessed as intracellular TTA level at 30 uM after 96 hrs; assay type: functional; summary of the method: as §1
[11] = Effect on fatty acid composition in human myotubes assessed as intracellular SFA level at 30 uM after 96 hrs (Rvb= 31.41%); assay type: functional; summary of the method: as §1
[12] = Effect on fatty acid composition in human myotubes assessed as intracellular PUFA n-6 level at 10 uM after 96 hrs (Rvb= 11.46%); assay type: functional; summary of the method: as §1
[13] = target: T1, Peroxisome proliferator-activated receptor (Homo sapiens) (UniProt P37231+Q07869+Q03181); experiment: Agonist activity at PPAR in human myotubes assessed as ANGPTL4 mRNA expression at 30 uM after 96 hrs by qPCR analysis relative to control
Summary of the method: (§3)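 Myotubes from satellite cells of abdominal muscle biopsies of healthy donors, differentiated 7 days, then exposed 96 h to test lipids (30 μM) vs DMSO 0.1%. Total RNA isolated (RIN ≥7), reverse transcribed, real-time PCR with gene-specific primers; expression expressed relative to DMSO control.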

[14] = Effect on fatty acid composition in human myotubes assessed as intracellular tTTA level at 30 uM after 96 hrs; assay type: functional; summary of the method: as §1
[15] = target: T1, Peroxisome proliferator-activated receptor (Homo sapiens); experiment: Agonist activity at PPAR in human myotubes assessed as FABP3 mRNA expression at 30 uM after 96 hrs by qPCR analysis relative to control; summary of the method: as §3
[16] = target: T1, Peroxisome proliferator-activated receptor (Homo sapiens); experiment: Agonist activity at PPAR in human myotubes assessed as CPT1A mRNA expression at 30 uM after 96 hrs by qPCR analysis relative to control; summary of the method: as §3
[17] = organism: Homo sapiens; experiment: Effect on intracellular [14C]oleic acid uptake in human myotubes at 10 to 30 uM preincubated for 96 hrs followed by substrate addition incubated for 4 hrs by liquid scintillation analysis; assay type: functional, cell-based; summary of the method: as §2
[18] = Effect on fatty acid composition in human myotubes assessed as change in intracellular MUFA level at 30 uM after 96 hrs relative to DMSO control; assay type: functional; summary of the method: as §1
[19] = Effect on fatty acid composition in human myotubes assessed as intracellular TTA level at 10 uM after 96 hrs; assay type: functional; summary of the method: as §1
[20] = Effect on fatty acid composition in human myotubes assessed as change in intracellular SFA level at 10 uM after 96 hrs relative to DMSO control; assay type: functional; summary of the method: as §1
[21] = Effect on fatty acid composition in human myotubes assessed as change in intracellular MUFA level at 10 uM after 96 hrs relative to DMSO control; assay type: functional; summary of the method: as §1
[22] = Effect on fatty acid composition in human myotubes assessed as intracellular PUFA n-3 level at 10 uM after 96 hrs (Rvb= 5.16%); assay type: functional; summary of the method: as §1
[23] = Effect on fatty acid composition in human myotubes assessed as intracellular MUFA level at 10 uM after 96 hrs (Rvb= 49.95%); assay type: functional; summary of the method: as §1
[24] = Effect on protein level in human myotubes at 10 to 30 uM; assay type: ADME
[25] = target: T1, Peroxisome proliferator-activated receptor (Homo sapiens); experiment: Agonist activity at PPAR in human myotubes assessed as CD36 mRNA expression at 30 uM after 96 hrs by qPCR analysis relative to control; summary of the method: as §3
[26] = Effect on fatty acid composition in human myotubes assessed as intracellular PUFA n-3 level at 30 uM after 96 hrs (Rvb= 5.16%); assay type: functional; summary of the method: as §1
[27] = Effect on fatty acid composition in human myotubes assessed as intracellular dTTA level at 10 uM after 96 hrs; assay type: functional; summary of the method: as §1
[28] = Effect on fatty acid composition in human myotubes assessed as intracellular MUFA level at 30 uM after 96 hrs (Rvb= 41.04%); assay type: functional; summary of the method: as §1
[29] = Effect on fatty acid composition in human myotubes assessed as intracellular PUFA n-9 level at 30 uM after 96 hrs (Rvb= 1.78%); assay type: functional; summary of the method: as §1
[30] = Effect on fatty acid composition in human myotubes assessed as intracellular SFA level at 10 uM after 96 hrs (Rvb= 36.16%); assay type: functional; summary of the method: as §1
[31] = Induction of fatty acid oxidation in human myotubes using [14C]oleic acid as substrate at 30 uM preincubated for 96 hrs followed by substrate addition incubated for 4 hrs by liquid scintillation analysis relative to control; assay type: functional; summary of the method: as §2
[32] = Effect on fatty acid composition in human myotubes assessed as intracellular PUFA n-9 level at 10 uM after 96 hrs (Rvb= 1.78%); assay type: functional; summary of the method: as §1
[33] = Effect on fatty acid composition in human myotubes assessed as intracellular PUFA n-6 level at 30 uM after 96 hrs (Rvb= 13.41%); assay type: functional; summary of the method: as §1
[34] = Effect on fatty acid composition in human myotubes assessed as intracellular PUFA n-3 level at 30 uM after 96 hrs (Rvb= […]); assay type: functional; summary of the method: as §1
[35] = Effect on fatty acid composition in human myotubes assessed as intracellular PUFA n-6 level at 10 uM after 96 hrs (Rvb= 13.41%); assay type: functional; summary of the method: as §1
[36] = Effect on fatty acid composition in human myotubes assessed as intracellular PUFA n-3 level at 10 uM after 96 hrs (Rvb= 7.47%); assay type: functional; summary of the method: as §1
[37] = Effect on fatty acid composition in human myotubes assessed as intracellular MUFA level at 10 uM after 96 hrs (Rvb= 41.04%); assay type: functional; summary of the method: as §1
[38] = Effect on fatty acid composition in human myotubes assessed as intracellular SFA level at 30 uM after 96 hrs (Rvb= 36.16%); assay type: functional; summary of the method: as §1
[39] = Effect on fatty acid composition in human myotubes assessed as intracellular dTTA level at 30 uM after 96 hrs; assay type: functional; summary of the method: as §1

**Q.** Which Activity [1] does the source give for `CCCCCCC#CCCCCCCSCC(=O)OC[C@@H](O)COP(=O)([O-])OCC[N+](C)(C)C` here?
**A.** 4.5%

**Q.** And the Activity [2]?
**A.** Dose-dependent effect

**Q.** What about the Activity [3] of the same compound?
**A.** 2.16 mol%

**Q.** What about the Activity [4] of the same compound?
**A.** 1.41 mol%

**Q.** And the Activity [5]?
**A.** 32.02 mol%

**Q.** And the Activity [6]?
**A.** Non-toxic

**Q.** What about the Activity [7] of the same compound?
**A.** 13.42 mol%

**Q.** What about the Activity [8] of the same compound?
**A.** 1.48 mol%

**Q.** What about the Activity [9] of the same compound?
**A.** 40.64 mol%

**Q.** What about the Activity [10] of the same compound?
**A.** 1.02 mol%

**Q.** And the Activity [11]?
**A.** 33.52 mol%

**Q.** And the Activity [12]?
**A.** 12.4 mol%

**Q.** And the fold change (FC) [13]?
**A.** 25

**Q.** What about the Activity [14] of the same compound?
**A.** 4.15 mol%

**Q.** What about the Activity [15] of the same compound?
**A.** Active

**Q.** What about the fold change (FC) [16] of the same compound?
**A.** < 7

**Q.** What about the Activity [17] of the same compound?
**A.** inactive

**Q.** And the Activity [18]?
**A.** -13.1%

**Q.** What about the Activity [19] of the same compound?
**A.** 0.43 mol%

**Q.** And the Activity [20]?
**A.** 0.7%

**Q.** What about the Activity [21] of the same compound?
**A.** -21.3%

**Q.** And the Activity [22]?
**A.** 5.18 mol%

**Q.** And the Activity [23]?
**A.** 46.19 mol%

**Q.** And the Activity [24]?
**A.** Non-toxic

**Q.** What about the Activity [25] of the same compound?
**A.** Active

**Q.** And the Activity [26]?
**A.** 5.68 mol%

**Q.** Which Activity [27] does the source give for `CCCCCCCCCCCCCCSCC(=O)O` [TETRADECYLTHIOACETIC ACID] here?
**A.** 1.11 mol%

**Q.** What about the Activity [28] of the same compound?
**A.** 28.44 mol%

**Q.** What about the Activity [29] of the same compound?
**A.** 1.73 mol%

**Q.** What about the Activity [1] of the same compound?
**A.** -49.4%

**Q.** What about the Activity [2] of the same compound?
**A.** Dose-dependent effect

**Q.** What about the Activity [6] of the same compound?
**A.** Non-toxic

**Q.** And the Activity [30]?
**A.** 26.24 mol%

**Q.** What about the Activity [10] of the same compound?
**A.** 31.81 mol%

**Q.** And the fold change (FC) [13]?
**A.** < 20

**Q.** What about the “fold change (FC)” value [31] of the same compound?
**A.** 3

**Q.** And the Activity [32]?
**A.** 2.2 mol%

**Q.** What about the Activity [15] of the same compound?
**A.** Active

**Q.** And the fold change (FC) [16]?
**A.** 5

**Q.** What about the Activity [17] of the same compound?
**A.** inactive

**Q.** What about the Activity [18] of the same compound?
**A.** -30.8%

**Q.** And the Activity [19]?
**A.** 13.02 mol%

**Q.** What about the Activity [20] of the same compound?
**A.** -27.2%

**Q.** And the Activity [21]?
**A.** -14.6%

**Q.** And the Activity [33]?
**A.** 11.78 mol%

**Q.** What about the Activity [34] of the same compound?
**A.** 6.62 mol%

**Q.** And the Activity [35]?
**A.** 14.34 mol%

**Q.** And the Activity [24]?
**A.** Non-toxic

**Q.** What about the Activity [36] of the same compound?
**A.** 7.86 mol%

**Q.** What about the Activity [25] of the same compound?
**A.** Active

**Q.** What about the Activity [37] of the same compound?
**A.** 35.09 mol%

**Q.** What about the Activity [38] of the same compound?
**A.** 18.25 mol%

**Q.** And the Activity [39]?
**A.** 1.28 mol%

Source: ChEMBL document CHEMBL3763093, “The molecular structure of thio-ether fatty acids influences PPAR-dependent regulation of lipid metabolism” (Bioorg Med Chem, 2016)
